Measured values published in publication PMC7199185 (ACS applied materials & interfaces, 2019).
Converted amounts (≈) assume the structure as drawn. Blank lines part the entries; values can stand above or below the molecule they belong to.

Legend:
[1] = system: E coli K12 biofilm; experiment: Biofilm formation inhibition, crystal violet staining; format: cell-based, Escherichia coli; details: at 2 ug/mL
[2] = Zeta potential; format: physicochemical; details: Aqueous solution of 2 mmolar concentration in pH 7
[3] = system: S. aureus JE2 biofilm; experiment: Biofilm formation inhibition, crystal violet staining; format: cell-based, Staphylococcus aureus; details: at MIC
Summary of the method: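 S. aureus JE2 initial inocula were exposed to test compound in two-fold dilutions from 16 to 4 μg/mL, with vancomycin or gentamicin at 4 to 1 μg/mL as comparators. Biofilm formed was quantified by crystal violet staining.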

[4] = system: Psedomonas aeruginosa ATCC 27853; format: cell-based, Pseudomonas aeruginosa; details: ATCC 27853, pH 7
[5] = system: Acinetobacter baumannii ATCC 19606; format: cell-based; details: ATCC 19606, pH 7
[6] = system: Escherichia coli ATCC 25922; format: cell-based; details: ATCC 25922, pH 7
[7] = system: Klebsiella pneumoniae ATCC 700603; format: cell-based; details: ATCC 700603, pH 7
[8] = system: Cryptococcus neoformans var. grubii H99 ATCC 20882; format: cell-based; details: ATCC 20882, pH 7
[9] = system: Candida albicans ATCC 90028; format: cell-based; details: ATCC 90028, pH 7
[10] = system: Staphylococcus aureus ATCC 43300 MRSA; format: cell-based; details: ATCC 43300, pH 7
[11] = system: HaCaT (Immortalized Human Keratinocyte); format: cell-based; details: 24 h
[12] = system: HCEC (Immortalized Human Colonic Epithelial Cell); format: cell-based; details: 24 h

SMILES: CNC(C)C1CCC(N)C(OC2C(N)CC(N)C(OC3OCC(C)(O)C(NC)C3O)C2O)O1 (stereo not shown) [Gen, Gentamicin]
reduction of E coli biofilm formation [1]: about 54. 3%

Zeta potential [2]: 41.40 ± 1.05 mV
SMILES: CCCCCCCCCCCCCCCCCC(=O)NCCCC[C@H](NC(=O)CCCCCCCCCCCCCCCCC)C(=O)N[C@@H](CCCCN)C(=O)N[C@@H](CCCCN)C(=O)N[C@@H](CCCCN)C(=O)N[C@@H](CCCCN)C(=O)N[C@@H](CCCCN)C(N)=O [PA 9]

SMILES: CN[C@H](CC(C)C)C(=O)N[C@H]1C(=O)N[C@@H](CC(N)=O)C(=O)N[C@H]2C(=O)N[C@H]3C(=O)N[C@H](C(=O)N[C@H](C(=O)O)c4cc(O)cc(O)c4-c4cc3ccc4O)[C@H](O)c3ccc(c(Cl)c3)Oc3cc2cc(c3O[C@@H]2O[C@H](CO)[C@@H](O)[C@H](O)[C@H]2O[C@H]2C[C@](C)(N)[C@H](O)[C@H](C)O2)Oc2ccc(cc2Cl)[C@H]1O [Van, Vancomycin]
reduction of MRSA biofilm formation [3]: up to 92.80 ± 0.68%

MIC Pa (P. aeruginosa ATCC 27853) [4]: >32 µg/mL
MIC Ab (A. baumannii ATCC 19606) [5]: >32 µg/mL
MIC Ec (E. coli ATCC 25922) [6]: >32 µg/mL
MIC Kp (K. pneumoniae ATCC 700603) [7]: >32 µg/mL
MIC Cn (C. neoformans var. grubii H99 ATCC 20882) [8]: >32 µg/mL
MIC Ca (C. albicans ATCC 90028) [9]: >32 µg/mL
MIC Sa (S. aureus ATCC 43300 MRSA) [10]: >32 µg/mL
Zeta potential [2]: 18.83 ± 1.69 mV
SMILES: CCCCCCCC(=O)NCCCC[C@H](NC(=O)CCCCCCC)C(=O)N[C@@H](CCCCN)C(=O)N[C@@H](CCCCN)C(=O)N[C@@H](CCCCN)C(=O)N[C@@H](CCCCN)C(=O)N[C@@H](CCCCN)C(N)=O [PA 8]
IC50 HaCaT [11]: 40.4 µg/mL (≈ 38.9 µM)
IC50 HCEC [12]: 19.3 µg/mL (≈ 18.6 µM)
